{"data": "Published values from different studies", "observed": "cell growth or viability", "note": "Compare with care: the assays were run in different laboratories."}
{"SMILES": "CC(C)(C)c1cnc(CSc2cnc(NC(=O)C3CCN(CCCCCCCCSc4cccc5c4C(=O)N(C4CCC(=O)NC4=O)C5=O)CC3)s2)o1 (stereo not drawn)", "cell line": "HH", "method": "CCK-8", "tested at": "0.25 µM", "measurement": "viability", "value": "0%"}
{"SMILES": "CCOC(=O)c1nn(-c2cccc(Cl)c2)/c(=N/N=C(\\C)c2ccc(NC(=O)c3ccccc3)cc2)s1", "cell line": "HepG2", "method": "MTT", "tested at": "0.625 µM", "measurement": "viability", "value": "3.18%"}
{"SMILES": "S=C(Nc1ccccc1)Nc1ccc(Oc2nnc(-c3ccc(Cl)cc3)c3ccccc23)cc1", "cell line": "HepG2", "method": "MTT", "tested at": "1.25 µM", "time": "24 h", "measurement": "viability", "value": "57.1%"}
{"SMILES": "CNc1ncc2c(/C=C/C(=O)N3CCC(OC)CC3)nn(CC3CCCO3)c2n1 (stereo not drawn)", "cell line": "OE33", "method": "resazurin", "time": "5 days", "measurement": "EC50", "value": "> 30 µM"}
{"SMILES": "CC(C)(C)c1cnc(CSc2cnc(NC(=O)C3CCN(C(=O)CCCSc4cccc5c4C(=O)N(C4CCC(=O)NC4=O)C5=O)CC3)s2)o1 (stereo not drawn)", "cell line": "HH", "method": "CCK-8", "tested at": "0.25 µM", "measurement": "viability", "value": "86.7%"}
{"SMILES": "CNc1ncc2c(/C=C/C(=O)N3CCC(OC)CC3)nn(Cc3cccc(OC)c3)c2n1", "cell line": "OE33", "method": "resazurin", "time": "5 days", "measurement": "EC50", "value": "2.89 µM"}
{"SMILES": "CC(C)(C)c1cnc(CSc2cnc(NC(=O)C3CCN(CCCCCCCSc4cccc5c4C(=O)N(C4CCC(=O)NC4=O)C5=O)CC3)s2)o1 (stereo not drawn)", "cell line": "HH", "method": "CCK-8", "tested at": "0.15 µM", "measurement": "viability", "value": "76.7%"}
{"SMILES": "CCOC(Cn1nc(/C=C/C(=O)N2CCC(OC)CC2)c2cnc(NC)nc21)OCC", "cell line": "OE33", "method": "resazurin", "time": "5 days", "measurement": "EC50", "value": "> 30 µM"}
{"SMILES": "O=C(Nc1ccc(Oc2nnc(-c3ccc(Cl)cc3)c3ccccc23)cc1)c1cccc([N+](=O)[O-])c1", "cell line": "HepG2", "method": "MTT", "tested at": "10 µM", "measurement": "cell death", "value": "93.8%"}
{"SMILES": "C=CC(=O)NC1CCN(c2ncc3ncnc(Nc4ccc(Oc5ccc6c(c5)ncn6C)c(C)c4)c3n2)CC1", "cell line": "MKN-7", "measurement": "EC50", "value": "0.00659 µM"}
{"SMILES": "O=C(C=Cc1ccccc1)Nc1ccc(Oc2nnc(-c3ccc(Cl)cc3)c3ccccc23)cc1", "cell line": "HepG2", "method": "MTT", "tested at": "2.5 µM", "measurement": "cell death", "value": "87.9%"}
{"SMILES": "CNc1ncc2c(/C=C/C(=O)N3CCCC(N(C)C)C3)nn(CC3CCCC3)c2n1 (stereo not drawn)", "cell line": "OE33", "method": "resazurin", "time": "5 days", "measurement": "EC50", "value": "17.7 µM"}
{"SMILES": "CC(=NNC(=O)c1ccncc1)c1ccc(Nc2nnc(-c3ccc(Cl)cc3)c3ccccc23)cc1", "cell line": "HepG2", "method": "MTT", "tested at": "0.156 µM", "measurement": "cell death", "value": "17.1%"}
{"SMILES": "CNc1ncc2c(/C=C/C(=O)N3CCC(OC)CC3)nn(CC3CCCCC3)c2n1", "cell line": "OE33", "method": "resazurin", "time": "5 days", "measurement": "EC50", "value": "6.51 µM"}
{"SMILES": "CC(=NNC(=O)c1cccnc1)c1ccc(Nc2nnc(-c3ccc(Cl)cc3)c3ccccc23)cc1", "cell line": "HepG2", "method": "MTT", "tested at": "2.5 µM", "time": "24 h", "measurement": "viability", "value": "6.93%"}
{"SMILES": "CNc1ncc2c(/C=C/C(=O)N3CCC(C)CC3)nn(CC3CCCC3)c2n1", "cell line": "OE33", "method": "resazurin", "time": "5 days", "measurement": "EC50", "value": "> 30 µM"}
{"SMILES": "CC(=NNC(=O)c1ccccc1Br)c1ccc(Nc2nnc(-c3ccc(Cl)cc3)c3ccccc23)cc1", "cell line": "HepG2", "method": "MTT", "tested at": "0.625 µM", "time": "24 h", "measurement": "viability", "value": "21.2%"}
{"SMILES": "CCOC(=O)c1nn(-c2cccc(Cl)c2)/c(=N/N=C(\\C)c2ccc(NC(=O)c3ccc(Cl)cc3)cc2)s1", "cell line": "HepG2", "method": "MTT", "tested at": "10 µM", "measurement": "viability", "value": "4.04%"}
{"SMILES": "O=C(Nc1ccc(Oc2nnc(-c3ccc(Cl)cc3)c3ccccc23)cc1)c1ccccc1", "cell line": "HepG2", "method": "MTT", "tested at": "78 nM", "measurement": "cell death", "value": "3.97%"}
{"SMILES": "CC(C)(C)c1cnc(CSc2cnc(NC(=O)C3CCN(CCCCCCCCSc4cccc5c4CN(C4CCC(=O)NC4=O)C5=O)CC3)s2)o1 (stereo not drawn)", "cell line": "HH", "method": "CCK-8", "tested at": "1 nM", "measurement": "viability", "value": "97.4%"}
{"SMILES": "CNc1ncc2c(/C=C/C(=O)N3CCCC(OC)C3)nn(Cc3cccc(C)c3)c2n1 (stereo not drawn)", "cell line": "OE33", "method": "resazurin", "time": "5 days", "measurement": "EC50", "value": "17.6 µM"}
{"SMILES": "CC(C)(C)c1cnc(CSc2cnc(NC(=O)C3CCN(C(=O)COCCOCCSc4cccc5c4C(=O)N(C4CCC(=O)NC4=O)C5=O)CC3)s2)o1 (stereo not drawn)", "cell line": "HH", "method": "CCK-8", "tested at": "1 µM", "measurement": "viability", "value": "7.67%"}
{"SMILES": "Nc1ncnc2c1c(/C=C/C(=O)N1CCC(O)CC1)nn2CC1CCCC1", "cell line": "OE33", "method": "resazurin", "time": "5 days", "measurement": "EC50", "value": "> 30 µM"}
{"SMILES": "CC(=O)Nc1ccc(Oc2nnc(-c3ccc(Cl)cc3)c3ccccc23)cc1", "cell line": "HepG2", "method": "MTT", "tested at": "5 µM", "measurement": "cell death", "value": "93.5%"}
